Compound activity (PubChem)
The list is not random: actives were taken first. Their share in the collection is about 1.9%.
UHRF1 MBD2 ctr: UHRF1 methylated DNA binding inhibitors, primary screen, counter-screen for MBD2 inhibitor project, biochemical, TR-FRET, human UHRF1, single concentration; AID 687016, 2013; UHRF1 binding to methylated oligo; E3 ubiquitin-protein ligase UHRF1 (Homo sapiens), Q96T88; inhibition, % at 4.4 µM; 370,000 tested, 0.75% active;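 further: UHRF1 SRA domain binding a hemimethylated CpG hairpin DNA probe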
MBD2 DNA inh: inhibitors of MBD2 binding to methylated DNA, primary screen, biochemical, TR-FRET, DNA-binding domain, human | Methyl-CpG-binding domain protein 2 (Homo sapiens), Q9UBB5 | MBD2 binding to methylated oligonucleotide | inhibition, % at 4.4 µM | 370,000 tested, 0.31% active | AID 686964, 2013; in the data active means inhibition above about 13%
Target sequence (Q9UBB5 whole entry, looked up, the tested form may be a part): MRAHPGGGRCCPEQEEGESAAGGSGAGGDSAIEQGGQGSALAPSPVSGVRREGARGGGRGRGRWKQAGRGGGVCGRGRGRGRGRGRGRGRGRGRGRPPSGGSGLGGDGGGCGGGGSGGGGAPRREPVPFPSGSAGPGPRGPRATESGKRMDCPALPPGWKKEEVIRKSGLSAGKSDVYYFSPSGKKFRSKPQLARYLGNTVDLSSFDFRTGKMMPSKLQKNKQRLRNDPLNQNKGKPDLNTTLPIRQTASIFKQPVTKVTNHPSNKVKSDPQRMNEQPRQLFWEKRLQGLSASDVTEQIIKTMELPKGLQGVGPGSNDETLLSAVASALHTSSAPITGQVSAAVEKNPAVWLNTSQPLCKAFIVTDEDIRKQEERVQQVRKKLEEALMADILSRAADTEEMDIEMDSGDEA
DDE Tn6 FP inh: inhibitors of Tn6 peptide binding to fibrin DD(E), primary screen, biochemical, fluorescence polarization, human fibrin, Tn6 probe | Fibrin DD(E) TRITC-Tn6 fluorescence polarization displacement | AID 720509, 2013 | 370,000 tested, 0.21% active | Fibrinogen beta chain (Homo sapiens), P02675 | inhibition, % at 8.3 µM;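 active means inhibition above a per-campaign cutoff: mean of compounds within control limits plus 3 SD, cut at about 15% in these data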
DDE Tn7 FP inh: inhibitors of Tn7 peptide binding to fibrin DD(E), primary screen, biochemical, fluorescence polarization, human fibrin, Tn7 probe. Fibrinogen beta chain (Homo sapiens), P02675. FP displacement of FITC-Tn7 peptide from fibrin DD(E); 0% = median of compound wells per plate. inhibition, % at 8.3 µM. 370,000 tested, 0.13% active. AID 720508, 2013;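 active means inhibition above the mean of compounds falling within the control limits plus 3 SD of them, cut at about 14% in these data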
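Measure: % inhibition scaled between sample-field median and high-control FP; Test system: human fibrin DD(E); Quantity: 2 µM final DD(E) protein; Doses: one dose, 8.3 µM nominal; Schedule: compound with protein 10 min, then 3 h after probe, room temperature; Detection: fluorescence polarization; Medium: Tris buffer with calcium and detergent, pH 7.8.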
LEDGF integ inh: blockers of LEDGF/p75-dependent integrase strand transfer – biochemical, TR-FRET, high throughput, primary screen; HIV-1 integrase (with human LEDGF/p75); TR-FRET IN-LEDGF/p75 DNA integration, Eu/Cy5; inhibition, % at 3.7 µM; 370,000 tested, 0.64% active; AID 743269, 2014;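 active means inhibition above the screen-wide mean plus 3 SD, cut at about 13% in these data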;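 further: signal is the Cy5 over europium emission ratio at 671 and 618 nm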
TDP2 absorb: human TDP2 enzyme inhibitors, primary screen, biochemical, epi absorbance, recombinant enzyme; inhibition, % at 12.8 µM; 370,000 tested, 0.34% active; T5PNP hydrolysis, p-nitrophenol absorbance 415 nm; Tyrosyl-DNA phosphodiesterase 2 (Homo sapiens), O95551;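 active means inhibition above the mean of all tested compounds plus 3 SD, set per campaign, cut at about 25% in these data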
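Read-out basis: percent inhibition. System: recombinant human TDP2. Buffer or medium: Mg2+-containing Tris-HCl buffer, pH 7.5. Repeats: single replicate. Timing: reaction 2 h, 37 °C. Benchmarks: high control without enzyme, low control DMSO plus TDP2. Probe or stimulus: 5 mM T5PNP. Doses: 12.8 µM only. Measured by: epi absorbance of p-nitrophenol freed from T5PNP by hydrolysis.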
UHRF1 ctr MBD2: UHRF1 methylated DNA binding inhibitors, counter-screen for MBD2 inhibitor project, biochemical, TR-FRET, human UHRF1 | 1,000 tested, 25% active | UHRF1 binding to methylated oligonucleotide | shares compounds with MBD2 DNA inh | inhibition, % at 4.4 µM;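 further: UHRF1 SRA domain binding a labeled hemimethylated CpG hairpin DNA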
MBD2 confirm: inhibitors of MBD2 binding to methylated DNA, confirmation, biochemical, TR-FRET, DNA-binding domain, human | shares compounds with MBD2 DNA inh | TR-FRET MBD2-DBD binding to methylated oligonucleotide | inhibition, % at 4.4 µM | 1,000 tested, 26% active; in the data active means inhibition above about 14%
Of the large screens only hits and unclear results are named; the others gave an inactive call (follow-up assays come after a bar, where shown). Unless noted, no stated cut-off is given here; in the data, active means inhibition above about 21%; inactive means the rest.

COc1ccc(C2CC(=O)C(c3ccc(Br)cc3)=CN2Cc2ccccc2)cc1 (centres undefined)	none
COC(=O)[C@H](Cc1ccccc1)NC(=O)[C@H]1C[C@@]2(N3CCCC3)c3ccccc3N(C(=O)OC(C)(C)C)[C@H]2N1C(=O)OC(C)(C)C	none
COc1ccc(-c2cc(-c3ccccc3)c(C#N)c(=S)[nH]2)cc1	MBD2 DNA inh 21 | UHRF1 ctr MBD2 inactive | MBD2 confirm inactive
O=C(O)CSc1ncn[nH]1	MBD2 DNA inh 13 | UHRF1 ctr MBD2 inactive | MBD2 confirm inactive
COc1ccc(C(CC(=O)N2CCOCC2)C(C)C)cc1 (centres undefined)	UHRF1 MBD2 ctr 23, MBD2 DNA inh 15 | UHRF1 ctr MBD2 inactive | MBD2 confirm inactive
CC(C)CN1C(=O)C[C@@]2(C(=O)N(C)c3ccc(NS(=O)(=O)C4CC4)cc32)C1c1ccccc1 (some centres undefined)	MBD2 DNA inh 15 | UHRF1 ctr MBD2 inactive | MBD2 confirm inactive
CCNC(=O)N1CCN(c2ccc(N3CCN(Cc4ccccc4)[C@@H](C)C3)c(C)c2)[C@H](C)C1	none
Cn1cc(CC(=O)Nc2ccc(Nc3cccnc3)cc2)c2ccccc21	none
CC(Oc1ccccc1Cl)C(=O)/C=C/N(C)C (centres undefined)	MBD2 DNA inh 17 | UHRF1 ctr MBD2 inactive | MBD2 confirm inactive
COc1ccc(-c2nnn(CCC(=O)O)n2)cc1	MBD2 DNA inh 36 | UHRF1 ctr MBD2 inactive | MBD2 confirm inactive
CC(=O)N1CCN(S(=O)(=O)c2ccc3c(c2)oc(=O)n3C)CC1	none
CC(C)CCn1cnc2c1c(=O)[nH]c(=O)n2Cc1ccccc1	MBD2 DNA inh 90 | UHRF1 ctr MBD2 inactive | MBD2 confirm inactive
O=S(=O)(Nc1ccncc1)c1cc(Cl)ccc1Cl	none
CC1=NN2C(=N)/C(=C\c3ccc(SCc4ccccc4)o3)C(=O)N=C2S1	none
COc1ccccc1N1CCN(C(=O)C(C)CS(=O)(=O)c2ccc3c(c2)NC(=O)CS3)CC1 (centres undefined)	UHRF1 MBD2 ctr 83, MBD2 DNA inh 77, LEDGF integ inh 57 | UHRF1 ctr MBD2 inactive | MBD2 confirm inactive
COC(=O)c1cc(C(=O)OCC(=O)NC(=O)NCc2ccccc2)cc([N+](=O)[O-])c1	MBD2 DNA inh 17 | UHRF1 ctr MBD2 inactive | MBD2 confirm inactive
CCOC(=O)c1ccc(NC(=O)CSc2nnc(-c3cccc(C)c3)n2C)cc1	none
CC(C)Cn1cnc2c1c(=O)[nH]c(=O)n2Cc1ccccc1	none
COC(=O)[C@]12CCCCC=C1N(Cc1ccc(OC)cc1)C(=O)[C@@H]2CC(=O)NCc1cccc(C(F)(F)F)c1	none
Oc1ccccc1Oc1ncc(Br)c(N2CCOCC2)n1	none
CCOc1ccc(C(=O)N2CCN(CC(=O)N3CCCC3)CC2)cc1OCC	UHRF1 MBD2 ctr 22, MBD2 DNA inh 16 | UHRF1 ctr MBD2 inactive | MBD2 confirm inactive
CC(=O)NC(Cc1ccc(F)cc1)C(=O)NC1CCN(C(=O)Nc2cccc(C)c2)CC1 (centres undefined)	none
CCN1C(=O)CC(N2CCC(C(=O)N3CCOCC3)CC2)C1=O (centres undefined)	UHRF1 MBD2 ctr 23, MBD2 DNA inh 15, DDE Tn7 FP inh 16 | UHRF1 ctr MBD2 inactive | MBD2 confirm inactive
Cc1onc(-c2ccccc2)c1C(=O)OCC(=O)c1ccccc1	none
CCOc1ccc(C2SCC(=O)N2c2c(C)n(C)n(-c3ccccc3)c2=O)cc1 (centres undefined)	MBD2 DNA inh 16 | UHRF1 ctr MBD2 inactive | MBD2 confirm inactive
c1ccc(-c2csc(Nc3cccnc3)n2)nc1	MBD2 DNA inh 27 | UHRF1 ctr MBD2 inactive | MBD2 confirm inactive
COc1cccc(C=NNC(=S)NC2CC3CCC2C3)c1O (centres undefined)	none
C[C@H]1C2CC(OC(=O)NCc3ccccc3)C(C2)[C@H]2CCCCN21 (some centres undefined)	none
Cc1c(N2C(=O)CSC2c2ccccc2)c(=O)n(-c2ccccc2)n1C (centres undefined)	none
Cc1ccccc1C(=O)N[C@H](C(=O)N1CCC[C@H]1C(=O)NCCc1ccccc1Cl)c1ccccc1	none
C/C(=N/NC(=O)c1ccco1)c1ccc(NC(=O)c2ccc(F)cc2)cc1	MBD2 DNA inh 14 | UHRF1 ctr MBD2 inactive | MBD2 confirm inactive
CC1CC(=O)N(CC(=O)NCc2ccccc2)c2ccccc2S1(=O)=O (centres undefined)	none
CCCC(=O)NCc1ccc2c(c1)cc(C)n2C	none
COC(=O)[C@]12C[C@H](CC(=O)N3CCC(c4ccccc4)CC3)C(=O)N(Cc3ccccc3)C1=C[C@H](COCc1ccccc1)O[C@@H]2C	none
COc1ccc(/C=C2/SC(=S)N(n3c(C)ccc3C)C2=O)cc1	UHRF1 MBD2 ctr 22, MBD2 DNA inh 13 | UHRF1 ctr MBD2 inactive | MBD2 confirm inactive
CCC1CCc2sc(C(=O)N(C)CC(=O)Nc3ccc(OC)cc3)cc2C1 (centres undefined)	none
CCN(CC)c1ccc(-c2nn3c(-c4ccc(C(C)(C)C)cc4)nnc3s2)cc1	none
CC1=NNC(=O)C1CCC(=O)N/N=C/c1ccccc1 (centres undefined)	MBD2 DNA inh 27 | UHRF1 ctr MBD2 inactive | MBD2 confirm inactive
O=C(/C=C/c1cccc(Cl)c1)NNC(=O)c1ccncc1	MBD2 DNA inh 14 | UHRF1 ctr MBD2 inactive | MBD2 confirm inactive
